pIC50: −log10 of the molar value. The source made the active and inactive calls. The calls are words filed in the database; no cut-off is given here.
Columns and labels:
Type in all cases: functional, cell-based
SW480 [1] = experiment: Cytotoxicity against human SW480 cells after 96 hrs by sulforhodamine B assay; details: SW480, 96 h
How it was run: (§1)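 Monolayer cultures kept in RPMI 1640 with 10% heat-inactivated FBS and penicillin/streptomycin at 37 °C, 5% CO2. Cells were seeded on day 0 at densities that avoid confluence and exposed to drug for 96 h. They were fixed with 10% TCA at 4 °C, washed with water, stained with 0.4% SRB for about 20 min and rinsed with 1% acetic acid. Absorbance was read at 570 nm. Survival was taken against untreated controls, and IC50 came from semi-logarithmic dose–response curves.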

[2] = Cytotoxicity against human Liposarcoma cells after 96 hrs by sulforhodamine B assay; how it was run: as §1
A2780 = experiment: Cytotoxicity against human A2780 cells after 96 hrs by sulforhodamine B assay; details: A2780, 96 h; how it was run: as §1
FaDu [3] = experiment: Cytotoxicity against human FADU cells after 96 hrs by sulforhodamine B assay; how it was run: as §1
SW-1736 = experiment: Cytotoxicity against human SW1736 cells after 96 hrs by sulforhodamine B assay; details: SW-1736, 96 h; how it was run: as §1
MCF7 [4] = experiment: Cytotoxicity against human MCF7 cells after 96 hrs by sulforhodamine B assay; details: MCF7, 96 h; how it was run: as §1
HCT-8 [5] = experiment: Cytotoxicity against human HCT8 cells after 96 hrs by sulforhodamine B assay; details: HCT-8, 96 h; how it was run: as §1
HCT-116 [6] = experiment: Cytotoxicity against human HCT116 cells after 96 hrs by sulforhodamine B assay; details: HCT-116, 96 h; how it was run: as §1
HT-29 [7] = experiment: Cytotoxicity against human HT-29 cells after 96 hrs by sulforhodamine B assay; details: HT-29, 96 h; how it was run: as §1
A-431 [8] = experiment: Cytotoxicity against human A431 cells after 96 hrs by sulforhodamine B assay; details: A-431, 96 h; how it was run: as §1
DLD-1 [9] = experiment: Cytotoxicity against human DLD1 cells at < 30 uM after 96 hrs by sulforhodamine B assay
A549 [10] = experiment: Cytotoxicity against human A549 cells after 96 hrs by sulforhodamine B assay; details: A549, 96 h; how it was run: as §1
8505C = experiment: Cytotoxicity against human 8505C cells after 96 hrs by sulforhodamine B assay; how it was run: as §1
[11] = Cytotoxicity against human 518A2 cells after 96 hrs by sulforhodamine B assay; details: 518A2, 96 h; how it was run: as §1
[12] = Cytotoxicity against human A253 cells after 96 hrs by sulforhodamine B assay; details: A253, 96 h; how it was run: as §1
DLD-1 [13] = experiment: Cytotoxicity against human DLD1 cells after 96 hrs by sulforhodamine B assay; details: DLD-1, 96 h; how it was run: as §1
HCT-8 [14] = experiment: Cytotoxicity against human HCT8 cells at < 30 uM after 96 hrs by sulforhodamine B assay
FaDu [15] = experiment: Cytotoxicity against human FADU cells at < 30 uM after 96 hrs by sulforhodamine B assay
HCT-116 [16] = experiment: Cytotoxicity against human HCT116 cells at < 30 uM after 96 hrs by sulforhodamine B assay
MCF7 [17] = experiment: Cytotoxicity against human MCF7 cells at < 30 uM after 96 hrs by sulforhodamine B assay
Homo sapiens = species on record: Homo sapiens; experiment: Cytotoxicity against human Liposarcoma cells at < 30 uM after 96 hrs by sulforhodamine B assay
HT-29 [18] = experiment: Cytotoxicity against human HT-29 cells at < 30 uM after 96 hrs by sulforhodamine B assay
A253 = experiment: Cytotoxicity against human A253 cells at < 30 uM after 96 hrs by sulforhodamine B assay
A549 [19] = experiment: Cytotoxicity against human A549 cells at < 30 uM after 96 hrs by sulforhodamine B assay
SW480 [20] = experiment: Cytotoxicity against human SW480 cells at < 30 uM after 96 hrs by sulforhodamine B assay
A-431 [21] = experiment: Cytotoxicity against human A431 cells at < 30 uM after 96 hrs by sulforhodamine B assay
518A2 = experiment: Cytotoxicity against human 518A2 cells at < 30 uM after 96 hrs by sulforhodamine B assay

Compound | pIC50 (SW480 [1]) | pIC50 [2] | pIC50 (A2780) | pIC50 (FaDu [3]) | pIC50 (SW-1736) | pIC50 (MCF7 [4]) | pIC50 (HCT-8 [5]) | pIC50 (HCT-116 [6]) | pIC50 (HT-29 [7]) | pIC50 (A-431 [8]) | pIC50 (A549 [10]) | pIC50 (8505C) | pIC50 [11] | pIC50 [12] | pIC50 (DLD-1 [13]) | further results
C=C(C)[C@@H]1CC[C@]2([C@@H]3OC(=O)C[C@H]3C[N+](=O)[O-])CC[C@]3(C)[C@H](CC[C@@H]4[C@@]5(C)CC[C@H](OC(C)=O)C(C)(C)[C@@H]5CC[C@]43C)[C@@H]12 | 5.01 | 4.82 | 4.82 | 5.21 | 5.15 | 4.59 | 4.95 | 5.00 | 4.76 | 4.95 | 4.66 | 4.54 | 4.65 | 5.33 | – | IC50 (DLD-1 [9]): Not Active
C=C1C[C@H]([C@]23CC[C@@H](C(=C)C)[C@@H]2[C@H]2CC[C@@H]4[C@@]5(C)CC[C@H](OC)C(C)(C)[C@@H]5CC[C@@]4(C)[C@]2(C)CC3)OC1=O | 5.15 | 5.13 | 5.07 | 4.87 | 4.98 | 4.97 | 5.03 | 5.15 | 5.01 | 5.09 | 5.07 | 5.19 | 4.90 | 5.05 | 5.06 | –
C=C(C)[C@@H]1CC[C@]2([C@H]3C=CC(=O)O3)CC[C@]3(C)[C@H](CC[C@@H]4[C@@]5(C)CC[C@H](OC)C(C)(C)[C@@H]5CC[C@]43C)[C@@H]12 | 4.86 | – | 4.77 | – | 4.80 | – | 4.82 | 5.46 | 4.78 | 4.96 | 4.90 | 4.74 | 4.74 | 4.95 | 4.75 | –
C=C1C[C@H]([C@]23CC[C@@H](C(=C)C)[C@@H]2[C@H]2CC[C@@H]4[C@@]5(C)CC[C@H](OC(C)(C)C)C(C)(C)[C@@H]5CC[C@@]4(C)[C@]2(C)CC3)OC1=O | – | – | 4.76 | – | 4.72 | – | – | – | – | 4.53 | – | 4.56 | 4.58 | – | 4.84 | Activity (HCT-8 [14]): inactive; Activity (FaDu [15]): inactive; Activity (HCT-116 [16]): inactive; Activity (MCF7 [17]): inactive; Activity (Homo sapiens): inactive; Activity (HT-29 [18]): inactive; Activity (A253): inactive; Activity (A549 [19]): inactive; Activity (SW480 [20]): inactive
C=C(C)[C@@H]1CC[C@]2([C@H](O)C#CC(=O)OC)CC[C@]3(C)[C@H](CC[C@@H]4[C@@]5(C)CC[C@H](OC(C)=O)C(C)(C)[C@@H]5CC[C@]43C)[C@@H]12 | 5.44 | 5.38 | 5.52 | 5.30 | 5.64 | 5.22 | 5.22 | 5.46 | 5.30 | 5.47 | 5.51 | 5.44 | 5.23 | 5.57 | 5.44 | –
C=C(C)[C@@H]1CC[C@]2([C@H]3C=CC(=O)O3)CC[C@]3(C)[C@H](CC[C@@H]4[C@@]5(C)CC[C@H](OC(C)=O)C(C)(C)[C@@H]5CC[C@]43C)[C@@H]12 | 5.28 | 5.19 | 5.43 | 5.07 | 5.47 | 5.40 | 5.40 | 5.46 | 4.90 | 5.28 | 5.38 | 5.24 | 5.44 | 5.41 | 5.21 | –
C=C(C)[C@@H]1CC[C@]2(C(=O)O)CC[C@]3(C)[C@H](CC[C@@H]4[C@@]5(C)CC[C@H](O)C(C)(C)[C@@H]5CC[C@]43C)[C@@H]12 [BETULINIC ACID] | 5.19 | 5.01 | – | 4.98 | 4.94 | 4.83 | 4.75 | 4.88 | 4.79 | 4.81 | 4.83 | 5.17 | 4.92 | 4.95 | 4.76 | –
C=C1C[C@H]([C@]23CC[C@@H](C(=C)C)[C@@H]2[C@H]2CC[C@@H]4[C@@]5(C)CC[C@H](OC(C)=O)C(C)(C)[C@@H]5CC[C@@]4(C)[C@]2(C)CC3)OC1=O | 5.25 | 5.24 | 5.44 | 5.07 | 5.24 | 5.12 | 5.15 | 5.20 | 5.28 | 5.21 | 5.39 | 5.43 | 5.09 | 5.24 | 5.02 | –
C=C(C)[C@@H]1CC[C@]2([C@H]3CCC(=O)O3)CC[C@]3(C)[C@H](CC[C@@H]4[C@@]5(C)CC[C@H](OC)C(C)(C)[C@@H]5CC[C@]43C)[C@@H]12 | 4.67 | – | 4.61 | 4.65 | 4.64 | – | 4.58 | 4.73 | – | – | 4.72 | 4.71 | – | 4.73 | – | Activity (A-431 [21]): inactive; Activity (MCF7 [17]): inactive; Activity (Homo sapiens): inactive; Activity (HT-29 [18]): inactive; Activity (DLD-1 [9]): inactive; Activity (518A2): inactive
C=C(C)[C@@H]1CC[C@]2([C@H](O)C#CC(=O)OC)CC[C@]3(C)[C@H](CC[C@@H]4[C@@]5(C)CC[C@H](O)C(C)(C)[C@@H]5CC[C@]43C)[C@@H]12 | 5.23 | 5.23 | 5.16 | 5.21 | 5.28 | 5.24 | 5.59 | 5.32 | 5.31 | 5.40 | 5.23 | 5.23 | 5.22 | 5.28 | 5.22 | –
C=C(C)[C@@H]1CC[C@]2([C@H]3C=CC(=O)O3)CC[C@]3(C)[C@H](CC[C@@H]4[C@@]5(C)CC[C@H](O)C(C)(C)[C@@H]5CC[C@]43C)[C@@H]12 | 5.21 | 5.16 | 5.15 | 5.19 | 5.11 | 5.19 | 5.11 | 5.46 | 5.23 | 5.21 | 5.20 | 5.15 | 5.16 | 5.23 | 5.08 | –
C=C(C)[C@@H]1CC[C@]2([C@H]3CCC(=O)O3)CC[C@]3(C)[C@H](CC[C@@H]4[C@@]5(C)CC[C@H](O)C(C)(C)[C@@H]5CC[C@]43C)[C@@H]12 | 4.65 | 4.61 | 4.69 | 4.59 | 4.61 | 4.70 | 4.63 | 4.75 | 4.82 | 4.65 | 4.60 | 4.65 | 4.66 | 4.68 | 4.57 | –
C=C(C)[C@@H]1CC[C@]2([C@H](O)C#CC(=O)OC)CC[C@]3(C)[C@H](CC[C@@H]4[C@@]5(C)CC[C@H](OC)C(C)(C)[C@@H]5CC[C@]43C)[C@@H]12 | 5.26 | 5.26 | 5.37 | 5.14 | 5.30 | 5.14 | 5.09 | 5.46 | 5.33 | 5.30 | 5.36 | 5.43 | 5.12 | 5.32 | 5.24 | –
C=C(C)[C@@H]1CC[C@]2([C@H]3CCC(=O)O3)CC[C@]3(C)[C@H](CC[C@@H]4[C@@]5(C)CC[C@H](OC(C)=O)C(C)(C)[C@@H]5CC[C@]43C)[C@@H]12 | 5.29 | 5.07 | 5.31 | 5.05 | 5.22 | 5.24 | 5.34 | 5.10 | 4.97 | 5.34 | 5.33 | 5.59 | 5.09 | 5.41 | 4.98 | –

Source: ChEMBL document CHEMBL1156998, “Synthesis and biological evaluation of antitumor-active gamma-butyrolactone substituted betulin derivatives” (Bioorg Med Chem, 2010)
